Experimental data: ChEMBL document CHEMBL1143773, “Synthesis and studies on antidepressant and anticonvulsant activities of some 3-(2-furyl)-pyrazoline derivatives” (Eur J Med Chem, 2007)
Calls of active or inactive are those of the source. The rule behind the calls is not given here.

Tests used:
Mus musculus [1] = assay: Anticonvulsant activity in Albino mouse at 100 mg/kg, ip after 4 hrs by MES test; format: functional, organism-based; design: dose 100 mg/kg
Procedure, shortened: (§1)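 Phase I protocol of the NINCDS antiepileptic drug development programme in albino mice, covering MES, subcutaneous pentylenetetrazole (metrazol) and rotarod neurotoxicity. Doses were 30, 100 and 300 mg/kg, read at 1/2 h and 4 h. One animal per dose and time point, scored as 0/1 (no activity) or 1/1 (noticeable activity).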

Mus musculus [2] = assay: Anticonvulsant activity against metrazole-induced seizures in Albino mouse at 100 mg/kg, ip after 30 mins by scMet assay; format: functional, organism-based; design: dose 100 mg/kg; procedure, shortened: as §1
Mus musculus [3] = assay: Anticonvulsant activity against metrazole-induced seizures in Albino mouse at 300 mg/kg, ip after 30 mins by scMet assay; format: functional, organism-based; design: dose 300 mg/kg; procedure, shortened: as §1
Mus musculus [4] = assay: Neurotoxicity in Albino mouse at 300 mg/kg, ip after 30 mins by RotaRod test; format: toxicity, organism-based; design: dose 300 mg/kg, route intraperitoneal; settings: in vivo, 0.5 h; procedure, shortened: as §1
Mus musculus [5] = assay: Anticonvulsant activity against metrazole-induced seizures in Albino mouse at 30 mg/kg, ip after 4 hrs by scMet; format: functional, organism-based; design: dose 30 mg/kg; procedure, shortened: as §1
Mus musculus [6] = assay: Antidepressant activity in Albino mouse assessed as duration of immobility at 10 mg/kg, ip by forced-swimming test; format: functional; settings: route intraperitoneal
Procedure, shortened: (§2)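 Porsolt forced-swim test in albino mice. Drug given ip at 0.5 ml/20 g body weight, 1 h before testing. Controls received 1% aqueous Tween 80. Each mouse was placed singly in a water-filled Plexiglas cylinder for 6 min. Immobility (floating upright with only slight movements to stay afloat) was timed over the last 4 min.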

Mus musculus [7] = assay: Anticonvulsant activity against metrazole-induced seizures in Albino mouse at 30 mg/kg, ip after 30 mins by scMet assay; format: functional, organism-based; design: dose 30 mg/kg; procedure, shortened: as §1
Mus musculus [8] = assay: Anticonvulsant activity in Albino mouse by MES test at 100 mg/kg, ip after 30 mins; format: functional, organism-based; design: dose 100 mg/kg; procedure, shortened: as §1
Mus musculus [9] = assay: Neurotoxicity in Albino mouse at 100 mg/kg, ip after 4 hrs by RotaRod test; format: toxicity, organism-based; design: dose 100 mg/kg, route intraperitoneal; settings: in vivo; procedure, shortened: as §1
Mus musculus [10] = assay: Neurotoxicity in Albino mouse at 100 mg/kg, ip after 30 mins by RotaRod test; format: toxicity, organism-based; design: dose 100 mg/kg, route intraperitoneal; settings: in vivo, 0.5 h; procedure, shortened: as §1
Mus musculus [11] = assay: Anticonvulsant activity against metrazole-induced seizures in Albino mouse at 300 mg/kg, ip after 4 hrs by scMet assay; format: functional, organism-based; design: dose 300 mg/kg; procedure, shortened: as §1
Mus musculus [12] = assay: Anticonvulsant activity in Albino mouse by MES test at 300 mg/kg, ip after 30 mins; format: functional, organism-based; design: dose 300 mg/kg; procedure, shortened: as §1
Mus musculus [13] = assay: Neurotoxicity in Albino mouse at 30 mg/kg, ip after 4 hrs by RotaRod test; format: toxicity, organism-based; design: dose 30 mg/kg, route intraperitoneal; settings: in vivo; procedure, shortened: as §1
Mus musculus [14] = assay: Neurotoxicity in Albino mouse at 30 mg/kg, ip after 30 mins by RotaRod test; format: toxicity, organism-based; design: dose 30 mg/kg, route intraperitoneal; settings: in vivo, 0.5 h; procedure, shortened: as §1
Mus musculus [15] = assay: Anticonvulsant activity in Albino mouse by MES test at 30mg/kg, ip after 30 mins; format: functional, organism-based; procedure, shortened: as §1
Mus musculus [16] = assay: Neurotoxicity in Albino mouse at 300 mg/kg, ip after 4 hrs by RotaRod test; format: toxicity, organism-based; design: dose 300 mg/kg, route intraperitoneal; settings: in vivo; procedure, shortened: as §1
Mus musculus [17] = assay: Anticonvulsant activity against metrazole-induced seizures in Albino mouse at 100 mg/kg, ip after 4 hrs by scMet assay; format: functional, organism-based; design: dose 100 mg/kg; procedure, shortened: as §1
Mus musculus [18] = assay: Anticonvulsant activity in Albino mouse at 30 mg/kg, ip after 4 hrs by MES test; format: functional, organism-based; design: dose 30 mg/kg; procedure, shortened: as §1
Mus musculus [19] = assay: Antidepressant activity in Albino mouse assessed as duration of immobility at 10 mg/kg, ip by forced-swimming test relative to control; format: functional; settings: route intraperitoneal; procedure, shortened: as §2
Mus musculus [20] = assay: Anticonvulsant activity in Albino mouse at 300 mg/kg, ip after 4 hrs by MES test; format: functional, organism-based; design: dose 300 mg/kg; procedure, shortened: as §1

CNC(=S)N1N=C(c2ccco2)CC1c1ccccc1 (stereo not given)
Activity (Mus musculus [1]): inactive | Activity (Mus musculus [2]): inactive | Activity (Mus musculus [3]): inactive | Activity (Mus musculus [4]): Not Active | Activity (Mus musculus [5]): inactive | Activity (Mus musculus [6]): 201 s | Activity (Mus musculus [7]): inactive | Activity (Mus musculus [8]): inactive | Activity (Mus musculus [9]): Not Active | Activity (Mus musculus [10]): Not Active | Activity (Mus musculus [11]): inactive | Activity (Mus musculus [12]): inactive | Activity (Mus musculus [13]): Not Active | Activity (Mus musculus [14]): Not Active | Activity (Mus musculus [15]): inactive | Activity (Mus musculus [16]): Not Active | Activity (Mus musculus [17]): inactive | Activity (Mus musculus [18]): inactive | Activity (Mus musculus [19]): -4.28% | Activity (Mus musculus [20]): inactive
